Calls of active or inactive are those of the source. The rule behind the calls is not given here.
What was measured:
TERT-RPE1 = test: cells; format: ADME, cell-based; settings: Homo sapiens, RPE-1, 72 h
CAPAN-1 = test: cells; format: functional, cell-based; settings: Homo sapiens, CAPAN-1, 72 h
HCT-116 = test: Antiproliferative activity against human HCT-116 cells assessed as inhibition of cell proliferation measured after 72 hrs by real time imaging analysis; format: functional, cell-based; settings: HCT-116, 72 h
How it was run: (§1)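 Adherent cells seeded at 500–1500 per well and incubated overnight, then treated at seven concentrations from 100 to 6.4 x 10^-3 µM. Kept at 37°C for 72 h with real-time imaging every 3 h (one field per well, 10x). Growth quantified as percent confluence; IC50 calculated from area under the curve.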

NCI-H460 = test: Antiproliferative activity against human NCI-H460 cells assessed as inhibition of cell proliferation measured after 72 hrs by real time imaging analysis; format: functional, cell-based; settings: NCI-H460, 72 h
How it was run: as §1

[1] = Antiproliferative activity against human DND41 cells assessed as inhibition of cell proliferation measured after 72 hrs by real time imaging analysis; format: functional, cell-based; settings: DND41, 72 h
How it was run: (§2)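 Suspension cells seeded at 2500–5500 per well into wells already holding compound, seven concentrations from 100 to 6.4 x 10^-3 µM. Incubated at 37°C for 72 h with imaging every 3 h (one field per well, 10x). Growth taken as percent confluence; IC50 derived from area under the curve.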

HL-60 = test: cells; format: functional, cell-based; settings: Homo sapiens, HL-60, 72 h
K562 = test: Antiproliferative activity against human K562 cells assessed as inhibition of cell proliferation measured after 72 hrs by real time imaging analysis; format: functional, cell-based; settings: K562, 72 h
How it was run: as §2

MM1.S = test: cells; format: functional, cell-based; settings: Homo sapiens, 72 h
Z-138 = test: cells; format: functional, cell-based; settings: Homo sapiens, Z-138, 72 h
cells = format: ADME, cell-based; settings: Homo sapiens, PBMC, 72 h
HEp-2 = test: Inhibition of alpha-tubulin polymerization in human HEp-2 cells assessed as disintegration of microtubule network at 0.3 to 30 uM measured after 3 hrs by DAPI staining based immunoflourescence method relative to vincristine; format: cell-based; settings: dose 0.3-30 µM
How it was run: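 HEp-2 cells seeded at 15000 per well and incubated overnight, then exposed 3 h to compound or DMSO carrier. Fixed in 4% PFA and permeabilised. Stained with mouse anti-alpha-tubulin and Alexa Fluor 488 anti-mouse IgG, with DAPI nuclear counterstain. Imaged by confocal microscopy at 63x water immersion. Vincristine and docetaxel served as references.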

Tubulin (Sus scrofa) = test: Inhibition of porcine brain tubulin polymerization in presence of GTP at 30 uM measured every 60 secs for 1 hr by multiplate reader method

CN(C)c1ccc(/C=C(\C#N)c2nc3ccc(C#N)cc3n2C)cc1
IC50 (TERT-RPE1): 80.9 µM | IC50 (CAPAN-1): 55.9 µM | IC50 (HCT-116): 68.5 µM | IC50 (NCI-H460): > 100 µM | IC50 [1]: > 100 µM | IC50 (HL-60): 68.1 µM | IC50 (K562): > 100 µM | IC50 (MM1.S): > 100 µM | IC50 (Z-138): 96.5 µM

Cn1c(/C(C#N)=C/c2cccnc2)nc2ccccc21
IC50 (TERT-RPE1): 60.1 µM | IC50 (CAPAN-1): 57.1 µM | IC50 (HCT-116): 85.1 µM | IC50 (NCI-H460): 59.3 µM | IC50 [1]: > 100 µM | IC50 (HL-60): 58.6 µM | IC50 (K562): > 100 µM | IC50 (MM1.S): > 100 µM | IC50 (Z-138): > 100 µM

N#C/C(=C\c1ccc[nH]1)c1nc2ccccc2n1-c1ccccc1
IC50 (TERT-RPE1): 32.4 µM | IC50 (CAPAN-1): 14.2 µM | IC50 (HCT-116): 49.4 µM | IC50 (NCI-H460): 27.4 µM | IC50 [1]: 41.2 µM | IC50 (HL-60): 42 µM | IC50 (K562): > 100 µM | IC50 (MM1.S): > 100 µM | IC50 (Z-138): 67.5 µM

Cn1c(/C(C#N)=C/c2ccc[nH]2)nc2ccccc21
IC50 (TERT-RPE1): > 100 µM | IC50 (CAPAN-1): 84.4 µM | IC50 (HCT-116): > 100 µM | IC50 (NCI-H460): 67.9 µM | IC50 [1]: 73.7 µM | IC50 (HL-60): > 100 µM | IC50 (K562): > 100 µM | IC50 (MM1.S): > 100 µM | IC50 (Z-138): > 100 µM

CC(C)Cn1c(C(C#N)=Cc2ccc(N(C)C)cc2)nc2ccc(C#N)cc21
IC50 (TERT-RPE1): 1.7 µM | IC50 (CAPAN-1): 0.2 µM | IC50 (HCT-116): 0.4 µM | IC50 (NCI-H460): 0.6 µM | IC50 [1]: 0.3 µM | IC50 (HL-60): 0.2 µM | IC50 (K562): 1.4 µM | IC50 (MM1.S): 1.3 µM | IC50 (Z-138): 0.4 µM | IC50 (cells): > 76 µM | inhibition (HEp-2): Active | inhibition (Tubulin (Sus scrofa)): Active

CC(C)Cn1c(C(C#N)=Cc2ccc(N(C)C)cc2)nc2ccccc21
IC50 (TERT-RPE1): 4.3 µM | IC50 (CAPAN-1): 0.3 µM | IC50 (HCT-116): 0.6 µM | IC50 (NCI-H460): 0.4 µM | IC50 [1]: 0.2 µM | IC50 (HL-60): 0.3 µM | IC50 (K562): 2.1 µM | IC50 (MM1.S): 1.5 µM | IC50 (Z-138): 0.4 µM | IC50 (cells): > 98.8 µM | inhibition (HEp-2): Active | inhibition (Tubulin (Sus scrofa)): Active

N#C/C(=C\c1cccnc1)c1nc2ccccc2n1-c1ccccc1
IC50 (TERT-RPE1): 54.4 µM | IC50 (CAPAN-1): 44 µM | IC50 (HCT-116): 50.6 µM | IC50 (NCI-H460): 45.6 µM | IC50 [1]: 60.5 µM | IC50 (HL-60): 31.3 µM | IC50 (K562): > 100 µM | IC50 (MM1.S): 59.5 µM | IC50 (Z-138): 30.2 µM

Cn1c(/C(C#N)=C/c2ccc(Br)cc2)nc2ccccc21
IC50 (TERT-RPE1): 47.3 µM | IC50 (CAPAN-1): 20.5 µM | IC50 (HCT-116): 52.2 µM | IC50 (NCI-H460): 32.1 µM | IC50 [1]: 41.3 µM | IC50 (HL-60): 24.3 µM | IC50 (K562): 57.6 µM | IC50 (MM1.S): 95.7 µM | IC50 (Z-138): 30.7 µM

CC(C)Cn1c(C(C#N)=Cc2ccc([N+](=O)[O-])cc2)nc2ccccc21
IC50 (TERT-RPE1): 53.8 µM | IC50 (CAPAN-1): 30.3 µM | IC50 (HCT-116): 50.4 µM | IC50 (NCI-H460): 14.8 µM | IC50 [1]: 54.6 µM | IC50 (HL-60): 33.4 µM | IC50 (K562): > 100 µM | IC50 (MM1.S): 72.9 µM | IC50 (Z-138): 45.4 µM

N#C/C(=C\c1ccc(Br)cc1)c1nc2ccccc2n1-c1ccccc1
IC50 (TERT-RPE1): 22.8 µM | IC50 (CAPAN-1): 12.9 µM | IC50 (HCT-116): 16 µM | IC50 (NCI-H460): 12 µM | IC50 [1]: 12.3 µM | IC50 (HL-60): 8.6 µM | IC50 (K562): 39.3 µM | IC50 (MM1.S): 35.7 µM | IC50 (Z-138): 11 µM

N#C/C(=C\c1c[nH]c2ccccc12)c1nc2ccccc2n1-c1ccccc1
IC50 (TERT-RPE1): 12.9 µM | IC50 (CAPAN-1): 5.1 µM | IC50 (HCT-116): 7.1 µM | IC50 (NCI-H460): 5.3 µM | IC50 [1]: 10.1 µM | IC50 (HL-60): 6.7 µM | IC50 (K562): 13.6 µM | IC50 (MM1.S): 24.8 µM | IC50 (Z-138): 12.1 µM

CN[C@@H]1C[C@H]2O[C@@](C)([C@@H]1OC)n1c3ccccc3c3c4c(c5c6ccccc6n2c5c31)C(=O)NC4 [STAUROSPORINE]
IC50 (HCT-116): 0.0281 µM | IC50 [1]: 0.016 µM | IC50 (K562): 0.0768 µM

N#C/C(=C\c1cnc2ccccc2c1)c1nc2ccccc2n1-c1ccccc1
IC50 (TERT-RPE1): 12.2 µM | IC50 (CAPAN-1): 10 µM | IC50 (HCT-116): 12.4 µM | IC50 (NCI-H460): 13.6 µM | IC50 [1]: 14.1 µM | IC50 (HL-60): 15.3 µM | IC50 (K562): > 100 µM | IC50 (MM1.S): 62.4 µM | IC50 (Z-138): 12.6 µM

CC(=O)O[C@@]12CO[C@@H]1C[C@H](O)[C@@]1(C)C(=O)[C@H](O)C3=C(C)[C@@H](OC(=O)[C@H](O)[C@@H](NC(=O)OC(C)(C)C)c4ccccc4)C[C@@](O)([C@@H](OC(=O)c4ccccc4)[C@H]21)C3(C)C [DOCETAXEL ANHYDROUS]
IC50 (TERT-RPE1): 0.0553 µM | IC50 (CAPAN-1): 0.0088 µM | IC50 (HCT-116): 0.0017 µM | IC50 (NCI-H460): 0.0024 µM | IC50 [1]: 0.0125 µM | IC50 (HL-60): 0.0072 µM | IC50 (K562): 0.0152 µM | IC50 (MM1.S): 0.0118 µM | IC50 (Z-138): 0.0142 µM

Cn1c(/C(C#N)=C/c2cnc3ccccc3c2)nc2ccccc21
IC50 (TERT-RPE1): 39.4 µM | IC50 (CAPAN-1): 66.9 µM | IC50 (HCT-116): > 100 µM | IC50 (NCI-H460): 22.4 µM | IC50 [1]: 49.9 µM | IC50 (HL-60): 33 µM | IC50 (K562): > 100 µM | IC50 (MM1.S): > 100 µM | IC50 (Z-138): 45 µM

CC(C)Cn1c(/C(C#N)=C/c2ccccc2)nc2ccccc21
IC50 (TERT-RPE1): 44.9 µM | IC50 (CAPAN-1): 20.6 µM | IC50 (HCT-116): 42.4 µM | IC50 (NCI-H460): 26.1 µM | IC50 [1]: 60 µM | IC50 (HL-60): 29.1 µM | IC50 (K562): 53.4 µM | IC50 (MM1.S): 66.7 µM | IC50 (Z-138): 40.1 µM

CN(C)c1ccc(/C=C(\C#N)c2nc3ccc(C#N)cc3n2-c2ccccc2)cc1
IC50 (TERT-RPE1): 27.8 µM | IC50 (CAPAN-1): 3.1 µM | IC50 (HCT-116): 26.8 µM | IC50 (NCI-H460): 45.7 µM | IC50 [1]: 55.8 µM | IC50 (HL-60): 10.9 µM | IC50 (K562): > 100 µM | IC50 (MM1.S): > 100 µM | IC50 (Z-138): 17.4 µM

Cn1c(/C(C#N)=C/c2c[nH]c3ccccc23)nc2ccccc21
IC50 (TERT-RPE1): 27.3 µM | IC50 (CAPAN-1): 13.3 µM | IC50 (HCT-116): 29 µM | IC50 (NCI-H460): 12.1 µM | IC50 [1]: 14.9 µM | IC50 (HL-60): 13.5 µM | IC50 (K562): 37 µM | IC50 (MM1.S): 71 µM | IC50 (Z-138): 9.9 µM

— ChEMBL document CHEMBL4818996, “N-substituted benzimidazole acrylonitriles as in vitro tubulin polymerization inhibitors: Synthesis, biological activity and computational analysis” (Eur J Med Chem, 2021)
